≈ marks a conversion by molar mass, not a printed value. Calls of active or inactive are those of the source. The calls are words filed in the database; no cut-off is given here.
What was measured:
Cercospora beticola = experiment: Fungicidal activity against Cercospora beticola assessed as inhibition of radial growth; format: functional, organism-based
Method in brief: (§1)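 Strains from the IPV collection were maintained on potato dextrose agar. Radial growth on PDA was measured at 100–0.1 mg L-1. % inhibition was taken from the mean difference between treated and control cultures relative to control. % inhibition was plotted on a probit scale against dose to give EC50.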

Fusarium graminearum = experiment: Fungicidal activity against Fusarium graminearum assessed as inhibition of radial growth; format: functional, organism-based
Method in brief: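 The Fusarium isolate came from the IPV collection and was kept on PDA. Radial growth was measured on PDA plates at 100–0.1 mg L-1. Percentage inhibition was taken from the mean difference between treated and control cultures. EC50 came from a probit plot of percentage inhibition against dose.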

Oculimacula yallundae = experiment: Fungicidal activity against Oculimacula yallundae assessed as inhibition of radial growth; format: functional, organism-based; method in brief: as §1
Botrytis cinerea = experiment: Fungicidal activity against Botryotinia fuckeliana assessed as inhibition of radial growth; format: functional, organism-based; method in brief: as §1
Ustilago maydis = experiment: Fungicidal activity against Ustilago maydis ATCC 14826 assessed as inhibition of fungal cell count; format: functional, organism-based; conditions: Mycosarcoma maydis
Method in brief: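 U. maydis ATCC 14826 broth cultures were grown in Coursen and Sisler broth with compound. Growth was estimated by sporidial cell count at the end of treatment and expressed as % inhibition versus the untreated control.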

Pyrenophora teres = experiment: Fungicidal activity against Pyrenophora teres assessed as inhibition of radial growth; format: functional, organism-based; method in brief: as §1
Blumeria graminis = experiment: Antifungal activity against Blumeria graminis f. sp. tritici infected in 125 ug/mL […] assessed as inhibition of wheat powdery mildew disease measured after 10 days post fungal inoculation; format: functional
Phytophthora infestans = experiment: Antifungal activity against Phytophthora infestans infected 125 ug/mL compound pre-treated six-leaves stage tomato plant seedlings assessed as inhibition of disease measured after 7 days post fungal inoculation; format: functional
Method in brief: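 Preventive application before inoculation. Tomato plants were sprayed with a P. infestans zoosporangia suspension (5 × 10^4 mL-1). Plants were held 24 h at 20 ± 1 °C and 100% RH, then moved to a greenhouse at 23 ± 1 °C and 70 ± 10% RH. Diseased leaf area was scored 7 days after inoculation against nontreated plants to give percentage disease inhibition.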

Puccinia recondita = experiment: Antifungal activity against Puccinia recondita infected 125 ug/mL compound […] assessed as inhibition of wheat brown rust disease measured after 10 days post fungal inoculation; format: functional
[1] = biological target: T1, Squalene monooxygenase (Mycosarcoma maydis) (UniProt A0A0D1C8X8); experiment: Inhibition of squalene epoxidase in Ustilago maydis ATCC 14826 assessed as effect on squalene level at 0.01 to 100 mg/L measured after 18 hr post compound treatment
T1 sequence (whole entry): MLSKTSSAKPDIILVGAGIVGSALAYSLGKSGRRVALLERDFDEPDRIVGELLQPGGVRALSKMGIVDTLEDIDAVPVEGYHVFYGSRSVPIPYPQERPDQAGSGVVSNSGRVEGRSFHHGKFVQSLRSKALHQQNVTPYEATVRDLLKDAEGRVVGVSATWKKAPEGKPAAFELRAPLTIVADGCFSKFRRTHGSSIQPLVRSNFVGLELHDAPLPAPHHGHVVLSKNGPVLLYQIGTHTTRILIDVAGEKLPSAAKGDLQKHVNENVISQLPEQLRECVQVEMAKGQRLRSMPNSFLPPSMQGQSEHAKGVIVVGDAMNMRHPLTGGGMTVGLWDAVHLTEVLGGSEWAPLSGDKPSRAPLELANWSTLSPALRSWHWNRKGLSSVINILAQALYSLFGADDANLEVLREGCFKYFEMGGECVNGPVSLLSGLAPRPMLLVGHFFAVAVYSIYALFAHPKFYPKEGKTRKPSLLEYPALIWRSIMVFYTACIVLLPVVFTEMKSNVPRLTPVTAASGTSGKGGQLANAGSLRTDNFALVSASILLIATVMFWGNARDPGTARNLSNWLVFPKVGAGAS
Method in brief: (§2)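 U. maydis was grown in Coursen and Sisler broth with compound at 0.01–100 mg L-1 for 18 h. Sporidia were harvested by centrifugation, spiked with dihydrocholesterol as a known-amount standard, and saponified in 20% KOH in 60% ethanol for 1 h at 90 °C. The unsaponifiable fraction, including squalene and 14-methyl sterols, was analysed by capillary GC-FID and GC-MS.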

[2] = biological target: T2, Lanosterol 14-alpha demethylase (Mycosarcoma maydis) (UniProt P49602); experiment: Inhibition of 14alpha-demethylase in Ustilago maydis ATCC 14826 assessed as increase in 14-methyl sterols levels at 0.01 to 100 mg/L measured after 18 hr post compound treatment; method in brief: as §2
T2 sequence (whole entry): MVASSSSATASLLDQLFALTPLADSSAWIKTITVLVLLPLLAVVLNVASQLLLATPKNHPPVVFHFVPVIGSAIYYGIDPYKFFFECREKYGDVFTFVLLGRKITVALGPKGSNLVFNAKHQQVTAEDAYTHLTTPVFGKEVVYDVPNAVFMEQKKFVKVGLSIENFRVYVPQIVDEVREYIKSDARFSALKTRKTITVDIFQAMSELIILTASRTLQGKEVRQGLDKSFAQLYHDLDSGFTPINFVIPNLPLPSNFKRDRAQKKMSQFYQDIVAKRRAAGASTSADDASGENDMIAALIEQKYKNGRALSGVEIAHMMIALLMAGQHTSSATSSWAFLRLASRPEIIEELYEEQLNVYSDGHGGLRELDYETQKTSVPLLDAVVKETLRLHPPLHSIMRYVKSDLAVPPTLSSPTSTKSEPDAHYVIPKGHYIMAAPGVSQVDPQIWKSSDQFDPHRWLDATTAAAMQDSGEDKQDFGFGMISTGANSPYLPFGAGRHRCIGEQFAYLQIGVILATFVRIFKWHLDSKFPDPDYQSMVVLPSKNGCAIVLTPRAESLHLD

Compound | EC50 (Cercospora beticola) | EC50 (Fusarium graminearum) | EC50 (Oculimacula yallundae) | EC50 (Botrytis cinerea) | EC50 (Ustilago maydis) | EC50 (Pyrenophora teres) | inhibition (INH) (Blumeria graminis) | inhibition (INH) (Phytophthora infestans) | inhibition (INH) (Puccinia recondita) | inhibition [1] | inhibition [2]
CN(C)CC(Cn1cncn1)c1ccc(Cl)cc1Cl (centres undefined) | 8 µg/mL (≈ 26.7 µM) | > 100 µg/mL | 6.5 µg/mL (≈ 21.7 µM) | 75 µg/mL (≈ 251 µM) | 2.5 µg/mL (≈ 8.36 µM) | 42 µg/mL (≈ 140 µM) |  |  |  |  | 
CC(=O)NCC(Cn1cncn1)c1ccc(Cl)cc1Cl (centres undefined) | > 100 µg/mL | > 100 µg/mL | > 100 µg/mL | > 100 µg/mL | 60 µg/mL (≈ 192 µM) | > 100 µg/mL |  |  |  |  | 
Clc1ccc(C(CN(C2CC2)C2CC2)Cn2cncn2)c(Cl)c1 (centres undefined) | 0.4 µg/mL (≈ 1.14 µM) | 55 µg/mL (≈ 157 µM) | 1.2 µg/mL (≈ 3.42 µM) | 7.5 µg/mL (≈ 21.4 µM) | 0.02 µg/mL (≈ 0.0569 µM) | 5.5 µg/mL (≈ 15.7 µM) | 60% | 0% | 10% |  | 
CC(C)(C)c1ccc(CN(Cc2ccc(C(C)(C)C)cc2)CC(Cn2cncn2)c2ccc(Cl)cc2Cl)cc1 (centres undefined) | 7 µg/mL (≈ 12.4 µM) | > 100 µg/mL | > 100 µg/mL | > 100 µg/mL | 9 µg/mL (≈ 16 µM) | > 100 µg/mL |  |  |  |  | 
C#CCN(CC#C)CC(Cn1cncn1)c1ccc(Cl)cc1Cl (centres undefined) | 1.1 µg/mL (≈ 3.17 µM) | 9 µg/mL (≈ 25.9 µM) | 2.8 µg/mL (≈ 8.06 µM) | 4.9 µg/mL (≈ 14.1 µM) | 0.14 µg/mL (≈ 0.403 µM) | 2.1 µg/mL (≈ 6.05 µM) | 35% | 0% | 15% |  | 
FC(F)C(F)(F)OCC(Cn1cncn1)c1ccc(Cl)cc1Cl (centres undefined) [TETRACONAZOLE] |  |  |  | 0.04 µg/mL (≈ 0.107 µM) |  |  | 100% | 0% | 100% |  | 
Clc1ccc(C(CNC/C=C/c2ccccc2)Cn2cncn2)c(Cl)c1 (centres undefined) | 2.4 µg/mL (≈ 6.2 µM) | 26 µg/mL (≈ 67.1 µM) | 7.5 µg/mL (≈ 19.4 µM) | 42 µg/mL (≈ 108 µM) | 1.4 µg/mL (≈ 3.61 µM) | 12 µg/mL (≈ 31 µM) | 25% | 0% | 20% |  | 
Clc1ccc(C(CN(C/C=C/c2ccccc2)C/C=C/c2ccccc2)Cn2cncn2)c(Cl)c1 (centres undefined) | 12.5 µg/mL (≈ 24.8 µM) | > 100 µg/mL | > 100 µg/mL | > 100 µg/mL | 0.65 µg/mL (≈ 1.29 µM) | 6 µg/mL (≈ 11.9 µM) |  |  |  |  | 
O=C(NCC(Cn1cncn1)c1ccc(Cl)cc1Cl)c1ccccc1 (centres undefined) | 2.5 µg/mL (≈ 6.66 µM) | > 100 µg/mL | 80.3 µg/mL (≈ 214 µM) | 100 µg/mL (≈ 266 µM) | 1.9 µg/mL (≈ 5.06 µM) | 11.5 µg/mL (≈ 30.6 µM) |  |  |  |  | 
NCC(Cn1cncn1)c1ccc(Cl)cc1Cl (centres undefined) | > 100 µg/mL | > 100 µg/mL | > 100 µg/mL | > 100 µg/mL | 70.3 µg/mL (≈ 259 µM) | > 100 µg/mL |  |  |  |  | 
C=CCNCC(Cn1cncn1)c1ccc(Cl)cc1Cl (centres undefined) | 31.7 µg/mL (≈ 102 µM) | > 100 µg/mL | 91.3 µg/mL (≈ 293 µM) | > 100 µg/mL | 19.9 µg/mL (≈ 63.9 µM) | > 100 µg/mL |  |  |  |  | 
Clc1ccc(C(CNCc2ccccc2)Cn2cncn2)c(Cl)c1 (centres undefined) | 2.7 µg/mL (≈ 7.47 µM) | > 100 µg/mL | 23.4 µg/mL (≈ 64.8 µM) | > 100 µg/mL | 11.3 µg/mL (≈ 31.3 µM) | 30.3 µg/mL (≈ 83.9 µM) |  |  |  |  | 
Clc1ccc(C(CN(Cc2ccccc2)Cc2ccccc2)Cn2cncn2)c(Cl)c1 (centres undefined) | 4 µg/mL (≈ 8.86 µM) | > 100 µg/mL | 17 µg/mL (≈ 37.7 µM) | 6 µg/mL (≈ 13.3 µM) | 0.09 µg/mL (≈ 0.199 µM) | 1.9 µg/mL (≈ 4.21 µM) |  |  |  |  | 
C/C=C/C(=O)NCC(Cn1cncn1)c1ccc(Cl)cc1Cl (centres undefined) | 60.5 µg/mL (≈ 178 µM) | > 100 µg/mL | > 100 µg/mL | > 100 µg/mL | 20.7 µg/mL (≈ 61 µM) | > 100 µg/mL |  |  |  |  | 
C=CCN(CC=C)CC(Cn1cncn1)c1ccc(Cl)cc1Cl (centres undefined) | 2.6 µg/mL (≈ 7.4 µM) | > 100 µg/mL | 3.6 µg/mL (≈ 10.2 µM) | 10 µg/mL (≈ 28.5 µM) | 0.22 µg/mL (≈ 0.626 µM) | 6.5 µg/mL (≈ 18.5 µM) | 30% | 0% | 25% | inactive | Active
C=CCN(CC(Cn1cncn1)c1ccc(Cl)cc1Cl)C1CC1 (centres undefined) | 0.2 µg/mL (≈ 0.569 µM) | 55 µg/mL (≈ 157 µM) | 0.8 µg/mL (≈ 2.28 µM) | 4.4 µg/mL (≈ 12.5 µM) | 0.01 µg/mL (≈ 0.0285 µM) | 3.2 µg/mL (≈ 9.11 µM) |  |  |  |  | 
C#CCNCC(Cn1cncn1)c1ccc(Cl)cc1Cl (centres undefined) | 4 µg/mL (≈ 12.9 µM) | > 100 µg/mL | 11 µg/mL (≈ 35.6 µM) | 38 µg/mL (≈ 123 µM) | 1.3 µg/mL (≈ 4.2 µM) | 38 µg/mL (≈ 123 µM) |  |  |  |  | 

— ChEMBL document CHEMBL3046864, “Synthesis and antifungal activity of a series of N-substituted [2-(2,4-dichlorophenyl)-3-(1,2,4-triazol-1-yl)]propylamines” (J Agric Food Chem, 2007)
